Each block holds one compound with its values, some of them ahead of it. Calls of active or inactive are those of the source. No cut-off for these calls is given here.
How the values were obtained:
[1] = Inhibition of wild type human plasma alpha-thrombin assessed as spectrozyme TH hydrolysis after 10 mins in absence of exosite 1 ligand HirP
How it was run: (§1)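 Buffer was 20 mM Tris-HCl pH 7.4, 100 mM NaCl, 2.5 mM CaCl2, 0.1% PEG 8000. After 10 min, Spectrozyme TH was added and A405 read. Apparent IC50 and efficacy came from a logistic fit with all parameters floating.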

Homo sapiens [2] = organism: Homo sapiens; test: Binding affinity to human antithrombin by spectrofluorometric analysis
Coagulation factor X = Coagulation factor X (Homo sapiens, UniProt P00742); test: Inhibition of human plasma F10a assessed as spectrozyme TH hydrolysis after 10 mins
Coagulation factor X, sequence (P00742 41-179 limits assumed): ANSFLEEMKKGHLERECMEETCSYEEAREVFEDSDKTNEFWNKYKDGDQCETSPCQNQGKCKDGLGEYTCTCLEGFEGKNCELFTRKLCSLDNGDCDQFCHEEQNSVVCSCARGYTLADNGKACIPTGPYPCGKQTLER
Coagulation factor X, sequence (P00742 235-488 limits assumed): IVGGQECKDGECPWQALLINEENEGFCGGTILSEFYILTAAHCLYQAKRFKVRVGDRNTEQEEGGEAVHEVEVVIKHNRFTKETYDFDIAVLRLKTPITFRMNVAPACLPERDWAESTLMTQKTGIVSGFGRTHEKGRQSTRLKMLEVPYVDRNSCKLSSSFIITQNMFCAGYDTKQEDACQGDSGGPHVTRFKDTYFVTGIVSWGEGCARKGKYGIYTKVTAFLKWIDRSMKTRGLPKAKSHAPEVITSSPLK
How it was run: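 Chromogenic assay of human plasma factor Xa (4 nM final) at 25 °C in 20 mM Tris-HCl pH 7.4, 100 mM NaCl, 2.5 mM CaCl2, 0.1% PEG 8000. Inhibitor dilutions (from 0.25–12.5 mM stocks) incubated with enzyme 10 min, then 1 mM Spectrozyme TH stock added. Initial rate at 405 nm gave fractional residual activity. Fitting the logistic equation yielded apparent IC50, Hill slope and efficacy ΔY.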

[3] = Inhibition of wild type human plasma alpha-thrombin assessed as spectrozyme TH hydrolysis after 10 mins in presence of 6.5 uM exosite 2 ligand FibP; format: cell-free; how it was run: as §1
Homo sapiens [4] = organism: Homo sapiens; test: Inhibition of wild type human plasma alpha-thrombin assessed as spectrozyme TH hydrolysis after 10 mins in presence of exosite 1 ligand HirP; format: cell-free; how it was run: as §1
[5] = Inhibition of recombinant thrombin Lys235Ala mutant expressed in BHK cells assessed as spectrozyme TH hydrolysis after 10 mins; format: cell-based
How it was run: (§2)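 Recombinant thrombins (wild type or Ala mutants) made as prothrombin-1 in BHK cells, purified by HPC4 immunoaffinity, activated, and active-site titrated. About 5 nM enzyme was incubated 10 min at 25 °C with inhibitor in 20 mM Tris-HCl pH 7.4, 100 mM NaCl, 2.5 mM CaCl2, 0.1% PEG 8000. Spectrozyme TH was then added, and the initial A405 rate was read. The dose-response of fractional residual activity was fitted to a logistic equation for IC50, Hill slope and efficacy.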

[6] = Partial competitive inhibition of wild type human plasma alpha-thrombin assessed as spectrozyme TH hydrolysis after 10 mins in presence of 48 uM exosite 2 ligand UFH; format: cell-free; how it was run: as §1
[7] = Inhibition of wild type human plasma alpha-thrombin assessed as spectrozyme TH hydrolysis after 10 mins in presence of 10 uM exosite 2 ligand H8; format: cell-free; how it was run: as §1
A549 = test: Cytotoxicity against human A549 cells assessed as cell viability up to 420 uM after 120 hrs by MTT assay; format: cell-based; settings: a549, 120 h
How it was run: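 A549 cells in DMEM with 10% heat-inactivated FBS were kept at 37 °C, 5% CO2. Cells were seeded at 30,000 per well for 4 h, then exposed to medium or varying compound concentrations (aqueous stock) for 120 h at 37 °C. MTT was added for 10 h, followed by SDS/DMF lysis for 10 h. Three experiments were run, analysed by one-way ANOVA with Dunnett's test.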

[8] = Inhibition of recombinant thrombin Lys169Ala mutant expressed in BHK cells assessed as spectrozyme TH hydrolysis after 10 mins; format: cell-based; how it was run: as §2
Prothrombin [9] = molecular target: T1, Prothrombin (Homo sapiens, UniProt P00734); test: Inhibition of recombinant wild type thrombin expressed in BHK cells assessed as spectrozyme TH hydrolysis at 0.25 to 12.5 mM after 10 mins; format: cell-based
Prothrombin [10] = molecular target: T1, Prothrombin; test: Inhibition of recombinant wild type thrombin expressed in BHK cells assessed as spectrozyme TH hydrolysis after 10 mins; format: cell-based; how it was run: as §2
[11] = Inhibition of recombinant thrombin Arg93,97,101Ala mutant expressed in BHK cells assessed as spectrozyme TH hydrolysis after 10 mins; format: cell-based; how it was run: as §2
[12] = Inhibition of wild type human plasma alpha-thrombin assessed as spectrozyme TH hydrolysis after 10 mins by spectrophotometric analysis in absence of exosite 2 ligand UFH; how it was run: as §1
[13] = Inhibition of wild type human plasma alpha-thrombin assessed as spectrozyme TH hydrolysis after 10 mins in absence of exosite 2 ligand FibP; how it was run: as §1
[14] = Inhibition of wild type human plasma alpha-thrombin assessed as spectrozyme TH hydrolysis after 10 mins in absence of exosite 2 ligand H8; how it was run: as §1
BHK = test: Inhibition of recombinant thrombin Arg93,97,101Ala mutant expressed in BHK cells assessed as spectrozyme TH hydrolysis at 0.25 to 12.5 mM after 10 mins; format: cell-based
[15] = Inhibition of recombinant thrombin Arg175Ala mutant expressed in BHK cells assessed as spectrozyme TH hydrolysis after 10 mins; format: cell-based; how it was run: as §2

IC50 [1]: > 500 µM
SMILES: COc1cc2oc(C)c(C(=O)O)c2cc1OCc1oc2cc(OC)c(OS(=O)(=O)O)cc2c1C(=O)O

Activity (Homo sapiens [2]): 50 nM
SMILES: CO[C@H]1O[C@H](COS(=O)(=O)O)[C@@H](O[C@@H]2O[C@@H](C(=O)O)[C@@H](O[C@H]3O[C@H](COS(=O)(=O)O)[C@@H](O[C@@H]4O[C@H](C(=O)O)[C@@H](O[C@H]5O[C@H](COS(=O)(=O)O)[C@@H](O)[C@H](O)[C@H]5NS(=O)(=O)O)[C@H](O)[C@H]4O)[C@H](OS(=O)(=O)O)[C@H]3NS(=O)(=O)O)[C@H](O)[C@H]2OS(=O)(=O)O)[C@H](O)[C@H]1NS(=O)(=O)O

IC50 [1]: 31.9 µM
SMILES: COC(=O)c1c(C)oc2cc(OC)c(OCc3oc4cc(OC)c(OS(=O)(=O)O)cc4c3C(=O)OC)cc12

SMILES: CCOC(=O)c1c(C)oc2cc(OC)c(OCc3oc4cc(OC)c(OS(=O)(=O)[O-])cc4c3C(=O)OCC)cc12.[Na+]
IC50 (Coagulation factor X): > 300 µM | IC50 [3]: 118 µM | IC50 [1]: 6.2 µM | inhibition (Homo sapiens [4]): Active | IC50 [5]: 4.9 µM | IC50 [6]: 36.1 µM | IC50 [7]: 3.7 µM | Activity (A549): Non-toxic | IC50 [8]: 4.9 µM | inhibition (Prothrombin [9]): 30% | IC50 (Prothrombin [10]): 5.5 µM | IC50 [11]: 5 µM | IC50 [12]: 8.8 µM | IC50 [13]: 7.9 µM | IC50 [14]: 2.7 µM | inhibition (BHK): 70% | IC50 [15]: 4.9 µM

IC50 [1]: 1.3 µM
SMILES: CCOC(=O)c1c(C)oc2cc(OC(C)C)c(OCc3oc4cc(OC(C)C)c(OS(=O)(=O)O)cc4c3C(=O)OCC)cc12

IC50 [1]: 4.5 µM
SMILES: CCOC(=O)c1c(C)oc2cc(OCC)c(OCc3oc4cc(OCC)c(OS(=O)(=O)O)cc4c3C(=O)OCC)cc12

IC50 [1]: 16.9 µM
SMILES: COCCOC(=O)c1c(C)oc2cc(OC)c(OCc3oc4cc(OC)c(OS(=O)(=O)O)cc4c3C(=O)OCCOC)cc12
